Tests used:
[1] = L-cystine diamides in mouse urine after oral dosing; format: in vivo; settings: mice, daily gavage 29.3 μmol/kg, micromolar concentrations in urine
[2] = tested on: Slc3a1 knockout male mice; assay: In vivo activity in genetic mouse model of cystinuria; settings: 29.3 μmol/kg daily gavage for 4 weeks
Procedure, shortened: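 Male Slc3a1 knockout mice in groups of six or seven received test compound at 29.3 μmol/kg by daily oral gavage for 4 weeks. Seven controls got water only. Read-out was the fraction of mice in each group that formed stones.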

[3] = Chemical stability in pH 7.4 phosphate buffered saline at 37 °C by LC-MS; format: physicochemical
Procedure, shortened: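 Test compound incubated in pH 7.4 phosphate-buffered saline at 37 °C. Loss of parent compound followed over time by LC-MS, and half-life taken from its disappearance.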

[4] = In situ AFM measurement of L-cystine crystal step velocities; settings: aqueous 2 mM L-cystine; for V/V0 normalized step velocity @ 15 μM: 15 μM inhibitor; for V/V0 normalized step velocity @ 30 μM: 30 μM inhibitor; for V/V0 normalized step velocity @ 45 μM: 45 μM inhibitor
[5] = tested on: Slc3a1 knockout male mice; settings: knockout mouse model of cystinuria, previous study; cited from earlier work
[6] = cited from earlier work

SMILES: CN1CCN(C(=O)[C@@H](N)CSSC[C@H](N)C(=O)N2CCN(C)CC2)CC1.Cl.Cl.Cl.Cl [Compound 1b, L-cystine bis(N′-methylpiperazide)]
- Oral bioavailability (found in urine after oral dosing) [1]: orally bioavailable
- Effectiveness in preventing stone formation [2]: effective
- half-life [3]: 46.2 days
- V/V0 normalized step velocity @ 15 μM [4]: 0.52–0.66
- V/V0 normalized step velocity @ 30 μM [4]: 0.32–0.50
- V/V0 normalized step velocity @ 45 μM [4]: 0.30–0.40

SMILES: COC(=O)[C@@H](N)CSSC[C@H](N)C(=O)OC [CDME, L-cystine dimethyl ester, reference compound]
- Effect on stone size and stone burden [5]: effective in reducing stone size and stone burden
- Effect on the number of mice that formed stones [5]: no effect
- Ratio (improvement in potency over the control CDME) (Fluorescence assay; EC2x ratio vs CDME): 1.0
- half-life [3]: ~0.113 days
- V/V0 normalized step velocity @ 15 μM [4]: 0.4–0.65
- V/V0 normalized step velocity @ 30 μM [4]: 0.27–0.54
- V/V0 normalized step velocity @ 45 μM [4]: 0.21–0.48

SMILES: N[C@@H](CSSC[C@H](N)C(=O)O)C(=O)O [L-cystine]
- Reported equilibrium concentration of L-cystine [6]: 0.7 mM
- Concentration of L-cystine in the supernatant in the absence of inhibitor (Fluorescence assay; water, 25 °C, 72 h): approximately 1 mM

SMILES: Cl.Cl.N[C@@H](CSSC[C@H](N)C(=O)N1CCOCC1)C(=O)N1CCOCC1 [Compound 1a, L-Cystine bismorpholide]
- Oral bioavailability (found in urine after oral dosing) [1]: orally bioavailable
- Effectiveness in preventing stone formation [2]: ineffective
- half-life [3]: 19.8 days
- V/V0 normalized step velocity @ 15 μM [4]: 0.44–0.65
- V/V0 normalized step velocity @ 30 μM [4]: 0.34–0.58
- V/V0 normalized step velocity @ 45 μM [4]: 0.29–0.53
